Assay results published in ChEMBL document CHEMBL1132984 (J Med Chem, 2000).
pIC50: −log10 of the molar value.

System: not listed separately
Experiment: Selectivity ratio of MAP ED20/bladder ED50
Type: functional
Conditions: not given; call rule not given here
Outline: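 Ratio of the oral ED20 for a 20% MAP drop in normotensive rats to the oral ED50 for a 50% reduction in spontaneous bladder contraction frequency in the urethral-obstructed rat instability model.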

SMILES	Ratio
CCc1cc(C#N)ccc1Nc1c(N[C@H](C)C(C)(C)C)c(=O)c1=O	17.7
CC1(C)Oc2ccc(OC(F)(F)F)cc2[C@@H](N2Cc3ccccc3C2=O)[C@@H]1O	0.7
C[C@](O)(C(=O)Nc1ccc(C(=O)c2ccccc2)cc1)C(F)(F)F [ZD-6169]	2.9

Species: Rattus norvegicus
Experiment: In vitro inhibitory concentration that relaxes KCL induced contraction in rat detrusor strips by 50%; NE=no effect
Type: functional
Conditions: not given
Outline: (§1)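 Female Sprague-Dawley rat (250-350 g) detrusor strips, 4-5 mm by 10 mm, pretensioned 0.25-0.5 g in a tissue bath and contracted with an additional 15 mM KCl. Compounds added as cumulative concentrations to steady state. Contractility measured as 5 min area under the contraction curve per concentration; IC50 is the concentration relaxing KCl-induced contraction by 50%. Glyburide added at end.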

IC50	SMILES
Not Active	C[C@@H](/N=c1\c(O)c(O)\c1=N/c1ccc(C#N)c(O)c1)C(C)(C)C
Not Active	CC(/N=c1\c(O)c(O)\c1=N/c1ccc(C#N)cc1)c1ccc(F)cc1 (stereo not given)
Not Active	CC(/N=c1\c(O)c(O)\c1=N/c1ccc(C#N)cc1)c1ccc([N+](=O)[O-])cc1 (stereo not given)

System: Rattus norvegicus
Experiment: compound was evaluated in vivo for maximum % change in MAP in normotensive rat model after oral administration of a dose of 30 mg/kg
Type: functional
Conditions: not given
Outline: (§2)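 Normotensive rats given test compound orally in a separate group from the efficacy animals. Mean arterial pressure and heart rate recorded after dosing, with maximum % change in MAP from initial values reported. ED20 is the oral dose causing a 20% drop in MAP.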

SMILES	Change [%]
CC(/N=c1\c(O)c(O)\c1=N/c1ccc(C#N)cc1)C(C)(C)C (stereo not given)	8

System: Rattus norvegicus
Experiment: Compound was evaluated in vivo for the % change in the frequency of spontaneous bladder contractions in the rat after oral administration of a dose of 10 mg/kg
Type: functional
Conditions: not given

SMILES	Change [%]
CC(/N=c1\c(O)c(O)\c1=N/c1ccc(C#N)cc1)C(C)(C)C (stereo not given)	-83
CC(/N=C(\NC#N)Nc1ccc(C#N)cc1)C(C)(C)C (stereo not given)	-27

System: Rattus norvegicus
Experiment: Effective dose in vivo for reduction in the frequency of spontaneous bladder contractions in the rat oral administration
Type: functional
Conditions: not given

SMILES	ED50 [mg/kg]
CCc1cc(C#N)ccc1Nc1c(N[C@H](C)C(C)(C)C)c(=O)c1=O	0.13
CC1(C)Oc2ccc(OC(F)(F)F)cc2[C@@H](N2Cc3ccccc3C2=O)[C@@H]1O	0.3
C[C@](O)(C(=O)Nc1ccc(C(=O)c2ccccc2)cc1)C(F)(F)F [ZD-6169]	2.4

Species: Rattus norvegicus
Experiment: In vitro inhibitory concentration that relaxes KCL induced contraction in rat detrusor strips by 50%
Type: functional
Conditions: not given
Outline: as §1

SMILES	pIC50
N#Cc1ccc(Nc2c(NC3CC4CCC3C4)c(=O)c2=O)cc1 (stereo in doubt; 58)	< 4.52
N#Cc1ccc(Nc2c(NC3CC4CCC3C4)c(=O)c2=O)cc1 (stereo in doubt; 57)	5.47

The remaining lines, values ahead:

pIC50	SMILES
4.61	C[C@@H](/N=c1\c(O)c(O)\c1=N/c1ccc(C#N)cc1)C(C)(C)C (stereo in doubt; 43)
6.43	C[C@@H](/N=c1\c(O)c(O)\c1=N/c1ccc(C#N)cc1)C(C)(C)C (stereo in doubt; 42)

Same assay, conditions: Rattus norvegicus

SMILES	pIC50
N#Cc1ccc(Nc2c(NC3CCCC3)c(=O)c2=O)cc1	4.94
CC(/N=c1\c(O)c(O)\c1=N/c1cccnc1O)C(C)(C)C (stereo not given)	< 4.52
CCC(C)(C)/N=c1\c(O)c(O)\c1=N/c1ccc(C#N)cc1	< 4.52
CCC(CC)/N=c1\c(O)c(O)\c1=N/c1ccc(C#N)cc1	5.48
COc1cc(C#N)ccc1/N=c1\c(O)c(O)\c1=N/[C@H](C)C(C)(C)C	6.54
C[C@@H](/N=c1\c(O)c(O)\c1=N/c1ccc(C#N)cc1)C1CCCCC1	5.59
C[C@@H](/N=c1\c(O)c(O)\c1=N/c1ccc(C#N)cc1O)C(C)(C)C	5.22
COC(=O)c1ccc(Nc2c(NC(C)C(C)(C)C)c(=O)c2=O)cc1 (stereo not given)	< 4.52
N#Cc1ccc(Nc2c(NC3CCCCC3)c(=O)c2=O)cc1	< 4.52
CCC(C)/N=c1\c(O)c(O)\c1=N/c1ccc(C#N)cc1 (stereo not given)	5.68
CC(C)(C)/N=c1\c(O)c(O)\c1=N/c1cccc2cnccc12	5.74
CSc1ccc(Nc2c(NC(C)C(C)(C)C)c(=O)c2=O)cc1 (stereo not given)	< 4.52
CC(/N=c1\c(O)c(O)\c1=N/c1cnc2ccccc2c1)C(C)(C)C (stereo not given)	< 4.52
CCc1cc(C#N)ccc1Nc1c(N[C@H](C)C(C)(C)C)c(=O)c1=O	7.05
CCc1cc(Nc2c(N[C@H](C)C(C)(C)C)c(=O)c2=O)ccc1C#N	4.75
N#Cc1ccc(Nc2c(NCc3ccccc3)c(=O)c2=O)cc1	< 4.52
CC(/N=c1\c(O)c(O)\c1=N/c1cccc2cccnc12)C(C)(C)C (stereo not given)	5.09
CC(C)(C)C/N=c1\c(O)c(O)\c1=N/c1ccc(C#N)cc1	< 4.52
CC(C)(C)/N=c1\c(O)c(O)\c1=N/c1cnc2ccccc2c1	< 4.52
CC(C)(/N=c1\c(O)c(O)\c1=N/c1ccc(C#N)cc1)c1ccccc1	< 4.52
Cc1cc(C#N)ccc1/N=c1\c(O)c(O)\c1=N/[C@H](C)C(C)(C)C	5.97
C[C@H](/N=c1\c(O)c(O)\c1=N/c1ccc(C#N)cc1)C1CCCCC1	< 4.52
C[C@@H](/N=c1\c(O)c(O)\c1=N/c1ccc(C#N)cc1)c1ccccc1	7.25
CC(C)C(C)/N=c1\c(O)c(O)\c1=N/c1ccc(C#N)cc1 (stereo not given)	5.72
CCCCCCC/N=c1\c(O)c(O)\c1=N/c1ccc(C#N)cc1	< 4.52

SMILES	pIC50
C[C@@H](/N=c1\c(O)c(O)\c1=N/c1ccc(C#N)cc1Cl)C(C)(C)C	7.39
C/N=c1\c(O)c(O)\c1=N/c1ccc(C#N)cc1	< 4.52
N#Cc1ccc(/N=c2\c(O)c(O)\c2=N/C(CO)c2ccccc2)cc1 (stereo not given)	4.84
CC(N/C(=N\C#N)Nc1ccncc1)C(C)(C)C (single isomer, unassigned; (+)) [PINACIDIL ANHYDROUS]	6.20
CC(C)(C)/N=c1\c(O)c(O)\c1=N/c1cccnc1	5.55
N#Cc1ccc(Nc2c(NC(c3ccccc3)C(F)(F)F)c(=O)c2=O)cc1 (stereo not given)	5.40
Nc1c(Nc2cccnc2)c(=O)c1=O	< 4.52
C[C@@H](/N=c1\c(O)c(O)\c1=N/c1ccc(C#N)cc1Br)C(C)(C)C	7.12
CC(C)(C)/N=c1\c(O)c(O)\c1=N/c1ccc2ncccc2c1	< 4.52
CC[C@H](/N=c1\c(O)c(O)\c1=N/c1ccc(C#N)cc1)c1ccccc1	< 4.52
CC(C)(C)/N=c1\c(O)c(O)\c1=N/c1ccc(C#N)cc1	6.25
COc1ncccc1/N=c1\c(O)c(O)\c1=N/C(C)(C)C	5.59
CC(C)(C)/N=c1\c(O)c(O)\c1=N/c1cccnc1Cl	5.75
C[C@@H](/N=c1\c(O)c(O)\c1=N/c1ccc(C#N)c2c1CCCC2)C(C)(C)C	6.17
Cc1ccc(C(C)/N=c2\c(O)c(O)\c2=N/c2ccc(C#N)cc2)cc1 (stereo not given)	< 4.52
CC[C@@H](/N=c1\c(O)c(O)\c1=N/c1ccc(C#N)cc1)c1ccccc1	4.65
CCCc1cc(C#N)ccc1/N=c1\c(O)c(O)\c1=N/[C@H](C)C(C)(C)C	4.64
CC(C)/N=c1\c(O)c(O)\c1=N/c1ccc(C#N)cc1	4.86
CC(/N=c1\c(O)c(O)\c1=N/c1ccc(C#N)cc1)c1ccc(OC(F)(F)F)cc1 (stereo not given)	< 4.52
CC(/N=C(\NC#N)Nc1ccc(C#N)cc1)C(C)(C)C (stereo not given)	6.72
C[C@@H](/N=c1\c(O)c(O)\c1=N/c1ccc(C#N)cc1C(=O)c1ccccc1)C(C)(C)C	5.32
COc1ccc(Nc2c(NC(C)C(C)(C)C)c(=O)c2=O)cc1 (stereo not given)	5.62
COc1cc(/N=c2\c(O)c(O)\c2=N/C(C)C(C)(C)C)c2ncccc2c1 (stereo not given)	< 4.52
C[C@](O)(C(=O)Nc1ccc(C(=O)c2ccccc2)cc1)C(F)(F)F [ZD-6169]	6.03
C[C@H](/N=c1\c(O)c(O)\c1=N/c1ccc(C#N)cc1)c1ccccc1	< 4.52

The remaining lines, values ahead:

pIC50	SMILES
5.77	C[C@@H](/N=c1\c(O)c(O)\c1=N/c1ccncc1)C(C)(C)C
< 4.52	CC(/N=c1\c(O)c(O)\c1=N/c1ccccc1C#N)C(C)(C)C (stereo not given)
6.28	CC(/N=c1\c(O)c(O)\c1=N/c1ccc(C#N)cc1)C(C)(C)C (stereo not given)
< 4.52	CC(/N=c1\c(O)c(O)\c1=N/c1ccc(S(C)(=O)=O)cc1)C(C)(C)C (stereo not given)
5.90	CC(/N=c1\c(O)c(O)\c1=N/c1ccc(Br)cc1)C(C)(C)C (stereo not given)
6.20	Cc1cc(/N=c2\c(O)c(O)\c2=N/[C@H](C)C(C)(C)C)ccc1C#N
5.37	C[C@@H](/N=c1\c(O)c(O)\c1=N/c1ccc(C#N)c(Cl)c1)C(C)(C)C
6.13	C[C@@H](/N=c1\c(O)c(O)\c1=N/c1ccc2[nH]ncc2c1)C(C)(C)C
< 4.52	CC(/N=c1\c(O)c(O)\c1=N/c1ccc(-n2ccnc2)cc1)C(C)(C)C (stereo not given)
< 4.52	CC(/N=c1\c(O)c(O)\c1=N/c1ccc(S(N)(=O)=O)cc1)C(C)(C)C (stereo not given)
4.67	CC(=O)c1ccc(/N=c2\c(O)c(O)\c2=N/C(C)C(C)(C)C)cc1 (stereo not given)
5.72	C[C@@H](/N=c1\c(O)c(O)\c1=N/c1cccnc1)C(C)(C)C
5.34	C[C@@H](/N=c1\c(O)c(O)\c1=N/c1ccc2c[nH]nc2c1)C(C)(C)C
< 4.52	CC(/N=c1\c(O)c(O)\c1=N/c1ccc(C(F)(F)F)cc1)C(C)(C)C (stereo not given)
5.71	CC(/N=c1\c(O)c(O)\c1=N/c1cccnc1)C(C)(C)C (stereo not given)
5.87	CC(/N=c1\c(O)c(O)\c1=N/c1ccncc1)C(C)(C)C (stereo not given)
< 4.52	CC(/N=c1\c(O)c(O)\c1=N/c1ccc(-c2ccccc2)cc1)C(C)(C)C (stereo not given)
6.47	CC(/N=c1\c(O)c(O)\c1=N/c1ccc(CC#N)cc1)C(C)(C)C (stereo not given)
5.27	CC(/N=c1\c(O)c(O)\c1=N/c1ccccc1)C(C)(C)C (stereo not given)
5.52	CC(/N=c1\c(O)c(O)\c1=N/c1cccc(C#N)c1)C(C)(C)C (stereo not given)
4.93	CC(/N=c1\c(O)c(O)\c1=N/c1cncc(Br)c1)C(C)(C)C (stereo not given)
< 4.52	CC(/N=c1\c(O)c(O)\c1=N/c1ccc(OC(F)(F)F)cc1)C(C)(C)C (stereo not given)

Species: Rattus norvegicus
Experiment: In vitro inhibitory concentration that relaxes KCL induced contraction in rat detrusor strips by 50%; contracted
Type: functional
Conditions: not given
Outline: as §1

IC50	SMILES
contracted	N#Cc1ccc(Nc2c(NC3CCCCCC3)c(=O)c2=O)cc1
contracted	CC(/N=c1\c(O)c(O)\c1=N/c1ccccn1)C(C)(C)C (stereo not given)
contracted	COc1ccc(C(C)/N=c2\c(O)c(O)\c2=N/c2ccc(C#N)cc2)cc1 (stereo not given)

System: Rattus norvegicus
Experiment: Effective dose in vivo for reduction in MAP in normotensive rat model after oral administration
Type: functional
Conditions: not given
Outline: as §2

SMILES	ED20 [mg/kg]
CCc1cc(C#N)ccc1Nc1c(N[C@H](C)C(C)(C)C)c(=O)c1=O	2.3
CC1(C)Oc2ccc(OC(F)(F)F)cc2[C@@H](N2Cc3ccccc3C2=O)[C@@H]1O	0.2
C[C@](O)(C(=O)Nc1ccc(C(=O)c2ccccc2)cc1)C(F)(F)F [ZD-6169]	6.96

System: Rattus norvegicus
Experiment: compound was evaluated in vivo for maximum % change in MAP in normotensive rat model after oral administration of a dose of 10 mg/kg
Type: functional
Conditions: not given
Outline: as §2

SMILES	Change [%]
CC(/N=C(\NC#N)Nc1ccc(C#N)cc1)C(C)(C)C (stereo not given)	-19
